According to publication PMC7415516 (Clinical genitourinary cancer, 2020):
Read-outs that look alike come from different tables or passages of the source.

Legend:
[1] = tested on: patients with mCRPC; settings: sequence of ENZ followed by AA, cited from earlier work
[2] = tested on: patients with CRPC; settings: phase 1 study, once daily dosing; cited from earlier work
[3] = Pharmacokinetic analysis, plasma concentrations by LC-MS/MS, noncompartmental; type: in vivo, human; settings: for half-life / Cmax / Tmax / Vd/F: male, human, plasma; for Vd/F: Vz/F
[4] = tested on: CYP17 lyase; settings: cited from earlier work
[5] = tested on: CRPC cell lines MR49F, MDA-PCA-133, LNCaP; settings: MDA-PCA-133, LNCaP (AR F876L, H874Y, T877A); cited from earlier work
[6] = tested on: enzalutamide-resistant cell lines (e.g. C4–2, C4–2B, MR49C, MR49F); settings: established enzalutamide-resistant cell lines; cited from earlier work
[7] = tested on: patients with mCRPC previously treated with enzalutamide; test: Phase 2 open label study: PSA response, time to progression, overall survival; type: in vivo, human
Method in brief: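 Open-label trial in men aged 18 or older with progressive mCRPC after more than three 28-day enzalutamide cycles, split into pre- and post-docetaxel cohorts. Oral dosing without routine steroids: 150 mg twice daily titrated to 450 mg twice daily, later amended to 750 mg, then 600 mg, once daily. PSA response was a ≥50% drop from baseline at 12 weeks (PCWG2). Radiographic progression by modified RECIST 1.1. Kaplan-Meier time to progression and overall survival.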

[8] = tested on: patients with mCRPC previously treated with enzalutamide; test: Toxicity evaluation, adverse events graded by CTCAE version 4.0; type: in vivo, human
Method in brief: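 Adverse events in enrolled mCRPC patients were graded per NCI CTCAE v4.0 during oral dosing: twice-daily titration to 450 mg, later 750 mg or 600 mg once daily. A related Grade 3 event held treatment until recovery to Grade 1 or baseline. Investigator-discretion reductions were allowed for low-grade events. Drug was stopped for Grade 4 events, a delay over 6 weeks, or more than 2 reductions.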

[9] = tested on: patients with CRPC; settings: cited from earlier work; for PSA response rate: treatment naïve patients, daily cumulative doses of 600 mg or greater
[10] = 600 mg oral, C1D1 (n=4), first dose
[11] = 600 mg oral, C2D1 (n=4), steady-state
[12] = 750 mg oral, C1D1 (n=3), first dose
[13] = 750 mg oral, C2D2 (n=l), steady-state
[14] = po, 600 mg, 600 mg oral, C1D1 (n=4), first dose
[15] = po, 600 mg, 600 mg oral, C2D1 (n=4), steady-state
[16] = po, 750 mg, 750 mg oral, C1D1 (n=3), first dose
[17] = po, 750 mg, 750 mg oral, C2D2 (n=l), steady-state
[18] = N = 17, attribution at least possible

Structure (SMILES): CC(=O)O[C@H]1CC[C@@]2(C)C(=CC[C@@H]3[C@@H]2CC[C@]2(C)C(c4cccnc4)=CC[C@@H]32)C1 [AA, abiraterone acetate]
- PSA response rate ([1]; ref 39): 3%
- PSA response rate ([1]; ref 40): 8%

Structure (SMILES): CC(C)[C@](O)(c1ccc2cc(OC(F)F)c(OC(F)F)cc2c1)c1c[nH]nn1 [Seviteronel]
- patients experiencing fatigue [2]: 71%
- patients with blurry vision [2]: 33%
- patients with dizziness [2]: 52%
- AUC/D (dose-normalized) [3, 10]: 55.1 ± 7.21 mg·h/L/mg
- Cmax/D (dose-normalized) [3, 10]: 6.77 ± 3.20 mg/L/mg
- CL/F ([3]; 600 mg oral, C1D1 (n=4), first dose, Dose/AUCinf): 18.4 ± 2.50 L/h
- AUC/D (dose-normalized) [3, 11]: 92.3 ± 9.94 mg·h/L/mg
- Cmax/D (dose-normalized) [3, 11]: 7.76 ± 1.93 mg/L/mg
- CL/F ([3]; 600 mg oral, C2D1 (n=4), steady-state, Dose/AUCtau): 10.9 ± 1.32 L/h
- AUC/D (dose-normalized) [3, 12]: 58.9 ± 2.87 mg·h/L/mg
- Cmax/D (dose-normalized) [3, 12]: 6.82 ± 2.54 mg/L/mg
- CL/F ([3]; 750 mg oral, C1D1 (n=3), first dose, Dose/AUCinf): 17.0 ± 0.84 L/h
- AUC/D (dose-normalized) [3, 13]: 84.6 mg·h/L/mg
- Cmax/D (dose-normalized) [3, 13]: 7.53 mg/L/mg
- CL/F ([3]; 750 mg oral, C2D2 (n=l), steady-state, Dose/AUCtau): 11.8 L/h
- increase of dose-normalized steady-state AUCτ over first dose AUCINF ([3]; 6 patients, p=0.001): 61%
- dose-normalized CMAX, mean ([3]; Cycle 1): 6.79 µg/L/mg
- dose-normalized first dose AUCINF ([3]; first dose): 56.7 µg·h/L/mg
- half-life ([3]; oral, mean first dose half-life, 48-hr sampling window, range 7.9 – 23.5 hr): 13.9 h
- Cmax [3, 14]: 4070 ± 1920 ng/mL
- Cmax [3, 15]: 4660 ± 1160 ng/mL
- half-life ([3]; po, 600 mg, T1/2, 600 mg oral, C1D1 (n=4), first dose): 16.4 ± 4.78 h
- half-life ([3]; po, 600 mg, T1/2, 600 mg oral, C2D1 (n=4), steady-state): 14.8 ± 5.94 h
- Tmax [3, 14]: 2 h
- Tmax [3, 15]: 5 ± 2.58 h
- Vd/F [3, 14]: 438 ± 146 L
- Vd/F [3, 15]: 229 ± 77.7 L
- Cmax [3, 16]: 5110 ± 1900 ng/mL
- Cmax [3, 17]: 5650 ng/mL
- half-life ([3]; po, 750 mg, T1/2, 750 mg oral, C1D1 (n=3), first dose): 10.5 ± 4.35 h
- half-life ([3]; po, 750 mg, T1/2, 750 mg oral, C2D2 (n=l), steady-state): 18.3 h
- Tmax [3, 16]: 2 ± 1.7 h
- Tmax [3, 17]: 2 h
- Vd/F [3, 16]: 260 ± 121 L
- Vd/F [3, 17]: 312 L
- time to reach 97% steady-state ([3]; once daily dosing): 69.5 h
- expected accumulation above first-dose ([3]; once daily dosing until steady-state): 43%
- increase of steady-state dose-normalized CMAX over Cycle 1 ([3]; p=0.44): 20%
- start of apparent monophasic elimination post dose ([3]; single oral dose 600mg or 750mg with food): 2 to 4 h
- dose-normalized CMAX, mean ([3]; steady-state): 8.16 µg/L/mg
- dose-normalized steady-state AUCτ ([3]; steady-state): 91.3 µg·h/L/mg
- selectivity towards the CYP17 lyase over hydroxylase [4]: approximately 10 fold
- efficacy in in vivo models [5]: effective
- potency compared with AA [6]: more potent than AA
- rate of significant PSA response (≥ 50% decrease in baseline serum PSA) ([7]; all 17 patients, after 12 weeks of seviteronel, PCWG2 criteria): 6%
- patients having documented PSA progression per PCWG2 ([7]; of 17 patients): 8 patients
- minimal decline in PSA ([7]; one patient, pre-chemotherapy cohort, 750 mg once daily reduced to 450 mg once daily, after 11 weeks): 15%
- Blurred Vision, All Grades (Gr 1–3) [8, 18]: 4 (24) No. Patients (%)
- Blurred Vision, Grade 1 [8, 18]: 3 (18) No. Patients (%)
- Blurred Vision, Grade 2 [8, 18]: 1 (6) No. Patients (%)
- Blurred Vision, Grade 3 [8, 18]: 0 (0) No. Patients (%)
- Concentration Impairment, All Grades (Gr 1–3) [8, 18]: 14 (82) No. Patients (%)
- Concentration Impairment, Grade 1 [8, 18]: 9 (53) No. Patients (%)
- Concentration Impairment, Grade 2 [8, 18]: 4 (24) No. Patients (%)
- Concentration Impairment, Grade 3 [8, 18]: 1 (6) No. Patients (%)
- Dizziness, All Grades (Gr 1–3) [8, 18]: 6 (35) No. Patients (%)
- Dizziness, Grade 1 [8, 18]: 3 (18) No. Patients (%)
- Dizziness, Grade 2 [8, 18]: 1 (6) No. Patients (%)
- Dizziness, Grade 3 [8, 18]: 2 (12) No. Patients (%)
- Edema (limbs), All Grades (Gr 1–3) [8, 18]: 3 (18) No. Patients (%)
- Edema (limbs), Grade 1 [8, 18]: 2 (12) No. Patients (%)
- Edema (limbs), Grade 2 [8, 18]: 1 (6) No. Patients (%)
- Edema (limbs), Grade 3 [8, 18]: 0 (0) No. Patients (%)
- Fall, All Grades (Gr 1–3) [8, 18]: 3 (18) No. Patients (%)
- Fall, Grade 1 [8, 18]: 1 (6) No. Patients (%)
- Fall, Grade 2 [8, 18]: 1 (6) No. Patients (%)
- Fall, Grade 3 [8, 18]: 1 (6) No. Patients (%)
- Fatigue, All Grades (Gr 1–3) [8, 18]: 11 (65) No. Patients (%)
- Fatigue, Grade 1 [8, 18]: 3 (18) No. Patients (%)
- Fatigue, Grade 2 [8, 18]: 8 (47) No. Patients (%)
- Fatigue, Grade 3 [8, 18]: 0 (0) No. Patients (%)
- Gait Disturbance, All Grades (Gr 1–3) [8, 18]: 3 (18) No. Patients (%)
- Gait Disturbance, Grade 1 [8, 18]: 3 (18) No. Patients (%)
- Gait Disturbance, Grade 2 [8, 18]: 0 (0) No. Patients (%)
- Gait Disturbance, Grade 3 [8, 18]: 0 (0) No. Patients (%)
- Hypotension, All Grades (Gr 1–3) [8, 18]: 4 (24) No. Patients (%)
- Hypotension, Grade 1 [8, 18]: 1 (6) No. Patients (%)
- Hypotension, Grade 2 [8, 18]: 2 (12) No. Patients (%)
- Hypotension, Grade 3 [8, 18]: 1 (6) No. Patients (%)
- Malaise, All Grades (Gr 1–3) [8, 18]: 3 (18) No. Patients (%)
- Malaise, Grade 1 [8, 18]: 0 (0) No. Patients (%)
- Malaise, Grade 2 [8, 18]: 3 (18) No. Patients (%)
- Malaise, Grade 3 [8, 18]: 0 (0) No. Patients (%)
- Nausea, All Grades (Gr 1–3) [8, 18]: 9 (53) No. Patients (%)
- Nausea, Grade 1 [8, 18]: 7 (41) No. Patients (%)
- Nausea, Grade 2 [8, 18]: 0 (0) No. Patients (%)
- Nausea, Grade 3 [8, 18]: 2 (12) No. Patients (%)
- Presyncope, All Grades (Gr 1–3) [8, 18]: 3 (18) No. Patients (%)
- Presyncope, Grade 1 [8, 18]: 0 (0) No. Patients (%)
- Presyncope, Grade 2 [8, 18]: 3 (18) No. Patients (%)
- Presyncope, Grade 3 [8, 18]: 0 (0) No. Patients (%)
- Tremor, All Grades (Gr 1–3) [8, 18]: 10 (59) No. Patients (%)
- Tremor, Grade 1 [8, 18]: 9 (53) No. Patients (%)
- Tremor, Grade 2 [8, 18]: 1 (6) No. Patients (%)
- Tremor, Grade 3 [8, 18]: 0 (0) No. Patients (%)
- Vomiting, All Grades (Gr 1–3) [8, 18]: 3 (18) No. Patients (%)
- Vomiting, Grade 1 [8, 18]: 3 (18) No. Patients (%)
- Vomiting, Grade 2 [8, 18]: 0 (0) No. Patients (%)
- Vomiting, Grade 3 [8, 18]: 0 (0) No. Patients (%)
- Grade 4 adverse events related to study treatment ([8]; in vivo): No Grade 4 adverse events related to the study treatment were reported
- number of Grade 3 adverse events ([8]; in vivo): nine
- Concentration impairment Grade 2 or higher ([8]; of 17 patients): 5 patients
- patients with CNS toxicities that contributed to treatment discontinuation ([8]; of 17 patients): nine
- diarrhea ([8]; patients receiving 750 mg once daily): not reported
- tolerability ([8]; twice daily 450 mg or once daily 600/750 mg, without oral steroids): not generally well tolerated
- PSA declines of 50% or greater ([9]; 450 mg twice daily, patients who had previously received ENZ): 2 of 7
- response rate ([9]; pre-treated patients, Phase I study once daily dosing): 0%
- PSA response rate ([9]; once daily dosing (N=9)): 33%
- PSA response rate ([9]; twice daily dosing (N=26)): 11%
